These molecules were tested on Mycobacterium tuberculosis (assay: Antitubercular activity against Mycobacterium tuberculosis H37Rv at 6.25 ug/mL after 5 to 8 days).
Type: functional
Summary of the method: (§1)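 Inoculum diluted to reach growth index 999 in 5 days. Compound added from DMSO stock to 4 ml radiometric 7H12 (BACTEC-12B) broth; DMSO-only controls. Incubated at 37 °C, GI read daily until control reached 999. %inhibition = (1 − GI test/GI control) × 100.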
In the case of `COc1ccc(/C=N/NC(=O)Cc2cc(=O)oc3ccc(C)cc23)cc1OC`, the inhibition at 6.25 µg/mL is reported as 29%.
`Cc1ccc2oc(=O)cc(CC(=O)N/N=C/c3ccccc3)c2c1` was tested, and the inhibition at 6.25 µg/mL was 34%.
Molecule `COc1cc(/C=N/NC(=O)Cc2cc(=O)oc3ccc(C)cc23)cc(OC)c1OC` has an inhibition at 6.25 µg/mL of 34%.
Molecule `COc1ccc(/C=N/NC(=O)Cc2cc(=O)oc3ccc(C)cc23)cc1` has an inhibition at 6.25 µg/mL of 33%.
In the case of `Cc1ccc2oc(=O)cc(CC(=O)N/N=C/c3ccccc3Cl)c2c1`, the inhibition at 6.25 µg/mL is reported as 34%.
For `Cc1ccc2oc(=O)cc(CC(=O)N/N=C/c3ccc(F)cc3)c2c1`, the inhibition at 6.25 µg/mL was 26%.
`COc1cccc(/C=N/NC(=O)Cc2cc(=O)oc3ccc(C)cc23)c1` gave an inhibition at 6.25 µg/mL of 19%.
In the case of `Cc1ccc2oc(=O)cc(CC(=O)N/N=C/c3ccc(Cl)cc3)c2c1`, the inhibition at 6.25 µg/mL is reported as 19%.
In the case of `Cc1ccc2oc(=O)cc(CC(=O)N/N=C/c3ccccc3O)c2c1`, the inhibition at 6.25 µg/mL is reported as 55%.
`Cc1ccc2oc(=O)cc(CC(=O)N/N=C/c3cccc(Cl)c3)c2c1` was tested, and the inhibition at 6.25 µg/mL was 21%.
In the case of `Cc1ccc2oc(=O)cc(CC(=O)N/N=C/c3cccc([N+](=O)[O-])c3)c2c1`, the inhibition at 6.25 µg/mL is reported as 19%.
For `O=C(Cc1cc(=O)oc2cc(O)ccc12)N/N=C/c1cccc([N+](=O)[O-])c1`, the inhibition at 6.25 µg/mL was 93%.

Each molecule was assayed on Mycobacterium tuberculosis (assay: Antitubercular activity against Mycobacterium tuberculosis H37Rv at 12.5 ug/mL after 5 to 8 days).
Type: functional
Summary of the method: as §1
In the case of `Cc1cc2oc(=O)cc(CC(=O)N/N=C/c3ccc(Cl)cc3)c2cc1C`, the inhibition at 12.5 µg/mL is reported as 32%.
With `CSc1ccc(/C=N/NC(=O)Cc2cc(=O)oc3cc(C)c(C)cc23)cc1` the inhibition at 12.5 µg/mL was 6%.
For `Cc1ccc(C)c2c(CC(=O)N/N=C/c3ccc(Cl)cc3)cc(=O)oc12`, the inhibition at 12.5 µg/mL was 62%.
`Cc1ccc(C)c2c(CC(=O)N/N=C/c3ccccc3)cc(=O)oc12` was tested, and the inhibition at 12.5 µg/mL was 70%.
`Cc1cc2oc(=O)cc(CC(=O)N/N=C/c3ccccc3Cl)c2cc1C` showed an inhibition at 12.5 µg/mL of 17%.
`Cc1ccc(C)c2c(CC(=O)N/N=C/c3ccccc3Cl)cc(=O)oc12` was tested, and the inhibition at 12.5 µg/mL was 48%.
`Cc1ccc(C)c2c(CC(=O)N/N=C/c3ccc(N(C)C)cc3)cc(=O)oc12` showed an inhibition at 12.5 µg/mL of 7%.
`Cc1ccc(C)c2c(CC(=O)N/N=C/c3ccccc3[N+](=O)[O-])cc(=O)oc12` was tested, and the inhibition at 12.5 µg/mL was 65%.
Work on `Cc1cc2oc(=O)cc(CC(=O)N/N=C/c3ccccc3[N+](=O)[O-])c2cc1C` yielded an inhibition at 12.5 µg/mL of 11%.
Molecule `COc1cc(/C=N/NC(=O)Cc2cc(=O)oc3c(C)ccc(C)c23)cc(OC)c1OC` has an inhibition at 12.5 µg/mL of 52%.
Molecule `Cc1cc2oc(=O)cc(CC(=O)N/N=C/c3cccc([N+](=O)[O-])c3)c2cc1C` has an inhibition at 12.5 µg/mL of 31%.
For `COc1ccccc1/C=N/NC(=O)Cc1cc(=O)oc2c(C)ccc(C)c12`, the inhibition at 12.5 µg/mL was 54%.
For `Cc1ccc(C)c2c(CC(=O)N/N=C/c3cccc([N+](=O)[O-])c3)cc(=O)oc12`, the inhibition at 12.5 µg/mL was 39%.

Source: ChEMBL document CHEMBL1154457, “Synthesis, anti-tubercular activity and 3D-QSAR study of coumarin-4-acetic acid benzylidene hydrazides” (2008)
